Results published in ChEMBL document CHEMBL1649535, “In vitro interactions between antifungals and immunosuppressive drugs against zygomycetes” (2009).

Experiments:
Format in all cases: functional
Rhizopus arrhizus = experiment: Antimicrobial activity against Rhizopus oryzae after 24 hrs by broth microdilution checkerboard procedure
In short: (§1)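 CLSI broth microdilution for filamentous fungi, adapted to checkerboard; 1–3 isolates per species. Final ranges: amphotericin B and azoles 0.004–2 μg/ml; cyclosporine 0.125–8 μg/ml; tacrolimus and rapamycin 0.06–4 μg/ml, with extra runs at 0.001–0.06 μg/ml. Incubated 24 h at 35°C and read spectrophotometrically. MIC is the lowest concentration giving 50% inhibition (amphotericin B alone: 90%). Most tests run in duplicate.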

Lichtheimia corymbifera = experiment: Antimicrobial activity against Mycocladus corymbiferus after 24 hrs by broth microdilution checkerboard procedure; in short: as §1
Mucor circinelloides = experiment: Antimicrobial activity against Mucor circinelloides after 24 hrs by broth microdilution checkerboard procedure; in short: as §1
[1] = Antimicrobial activity against Rhizopus microsporus after 24 hrs by broth microdilution checkerboard procedure; in short: as §1
Rhizomucor pusillus = experiment: Antimicrobial activity against Rhizomucor pusillus after 24 hrs by broth microdilution checkerboard procedure; in short: as §1

SMILES	MIC (Rhizopus arrhizus)	MIC (Lichtheimia corymbifera)	MIC (Mucor circinelloides)	MIC [1]	MIC (Rhizomucor pusillus)
C[C@@H](c1nc(-c2ccc(C#N)cc2)cs1)[C@](O)(Cn1cncn1)c1ccc(F)cc1F [RAVUCONAZOLE]	0.44 µg/mL	0.44 µg/mL	0.44 µg/mL	0.44 µg/mL	0.44 µg/mL
CCC(C)n1ncn(-c2ccc(N3CCN(c4ccc(OCC5COC(Cn6cncn6)(c6ccc(Cl)cc6Cl)O5)cc4)CC3)cc2)c1=O (centres undefined) [ITRACONAZOLE]	0.62 µg/mL	0.62 µg/mL	0.62 µg/mL	0.62 µg/mL	0.62 µg/mL
CO[C@H]1C[C@@H]2CC[C@@H](C)[C@@](O)(O2)C(=O)C(=O)N2CCCC[C@H]2C(=O)O[C@H]([C@H](C)C[C@@H]2CC[C@@H](O)[C@H](OC)C2)CC(=O)[C@H](C)/C=C(\C)[C@@H](O)[C@@H](OC)C(=O)[C@H](C)C[C@H](C)/C=C/C=C/C=C/1C [SIROLIMUS]		> 4 µg/mL	≤ 0.25 µg/mL	≤ 0.25 µg/mL	> 4 µg/mL
CC[C@@H]([C@H](C)O)n1ncn(-c2ccc(N3CCN(c4ccc(OC[C@@H]5CO[C@@](Cn6cncn6)(c6ccc(F)cc6F)C5)cc4)CC3)cc2)c1=O [POSACONAZOLE]	0.57 µg/mL	0.57 µg/mL	0.57 µg/mL	0.57 µg/mL	0.57 µg/mL
C[C@@H]1[C@H](O)[C@@H](C)/C=C/C=C/C=C/C=C/C=C/C=C/C=C/[C@H](O[C@@H]2O[C@H](C)[C@@H](O)[C@H](N)[C@@H]2O)C[C@@H]2O[C@](O)(C[C@@H](O)C[C@@H](O)[C@H](O)CC[C@@H](O)C[C@@H](O)CC(=O)O[C@H]1C)C[C@H](O)[C@H]2C(=O)O [AMPHOTERICIN B]	0.125 µg/mL	0.125 µg/mL	0.125 µg/mL	0.125 µg/mL	0.125 µg/mL
C=CC[C@@H]1/C=C(\C)C[C@H](C)C[C@H](OC)[C@H]2O[C@@](O)(C(=O)C(=O)N3CCCC[C@H]3C(=O)O[C@H](/C(C)=C/[C@@H]3CC[C@@H](O)[C@H](OC)C3)[C@H](C)[C@@H](O)CC1=O)[C@H](C)C[C@@H]2OC [TACROLIMUS ANHYDROUS]	≤ 0.5 µg/mL	≤ 0.5 µg/mL	≤ 0.5 µg/mL	> 4 µg/mL	> 4 µg/mL
